# Results collected from several papers.
# Protocols differ between the studies behind these lines.
# Matrix: plasma
Structure (SMILES),test system,setting,Cmax
COc1cc2c(cc1OC)CN(CCc1ccc(NC(=O)c3cc(OC)c(OC)cc3NC(=O)c3cnc4ccccc4c3)cc1)CC2,human,"intravenous, 1.5 mg/kg, patients",2300 nM
N#CN1C[C@H](n2nc(-c3ccc(Oc4ccc(Cl)cn4)cc3)c(C(N)=O)c2N)CCC12CC2,human,"oral, 600 mg, single dose, fed",1060 ng/mL
CC(=O)Oc1ccccc1C(=O)O,human,"oral, 650 mg, healthy volunteers",3480 ng/mL
COCCOc1cnc2ccn([C@H](C)c3nnc4c(F)cc(-c5cnn(C)c5)cn34)c(=O)c2c1,human,"oral, 200 mg, multiple doses, once daily, patients",3760 ng/mL
CCc1nc2c(C)cc(N3CCN(CC(=O)N4CC(O)C4)CC3)cn2c1N(C)c1nc(-c2ccc(F)cc2)c(C#N)s1,human,"oral, 1000 mg, fed, healthy volunteers",13200 ng/mL
CC(C)(O)c1ccccc1-c1ccc2[nH]c(/C=C/c3ccc(C(F)(F)F)cc3)nc2c1,male human,"oral, 120 mg, single dose, fasted, healthy volunteers",261 ng/mL
Cc1nc(Nc2ncc(C(=O)Nc3c(C)cccc3Cl)s2)cc(N2CCN(CCO)CC2)n1,human,"oral, 65 mg/m², multiple doses, twice daily, steady state, patients",168 ng/mL
CNC(=O)c1cc(Oc2ccc(NC(=O)Nc3cc(C(C)(C)C)nn3-c3ccc4ncccc4c3)c(F)c2)ccn1,human,"oral, 200 mg, multiple doses, twice daily",377 ng/mL
CC(C)n1cc(C#N)c2cc(-n3cc(C(=O)O)cn3)ccc21,human,"oral, 400 mg, single dose, fasted, healthy volunteers",14700 ng/mL
Nc1cc(C(F)(F)F)c(-c2cc(N3CCOCC3)nc(N3CCOCC3)n2)cn1,human,"oral, 100 mg/day, patients",1080 ng/mL
Cn1c(=O)oc2ccc(-c3ccc(C[C@@H](C#N)NC(=O)[C@@H]4CNCCCO4)cc3)cc21,male human,"oral, 65 mg, single dose, healthy volunteers",1360 nM
C[C@@H](Oc1ccc(S(C)(=O)=O)cc1C(=O)N1C[C@@H]2C[C@]2(c2cc(C(F)(F)F)on2)C1)C(F)(F)F,human,"oral, 25 mg, fed, tablet",312 nM
Cn1cc(-c2ccc(S(=O)(=O)[C@@H]3C[C@@H](C(=O)NC4(C#N)CC4)N(C(=O)C4(C(F)(F)F)CC4)C3)c(C(F)(F)F)c2)cn1,human,"oral, 100 mg, single dose, fed",946 ng/mL
CCn1c(=O)c(-c2cc(NC(=O)Nc3ccccc3)c(F)cc2Br)cc2cnc(NC)cc21,human,"oral, 20 mg, single dose, patients",109 ng/mL
CC(C)(Sc1ccncc1-c1ccc(C#N)c2ccccc12)C(=O)O,male human,"oral, 5 mg, single dose, fed, healthy volunteers",45.7 ng/mL
COc1cc(C(=O)NC2CCN(C)CC2)c(F)cc1Nc1ncc(C(F)(F)F)c(Oc2cccc3c2C(=O)N(C)C3)n1,human,"oral, 50 mg, multiple doses, once daily, steady state, patients",430 nM
Cc1ccc(C(=O)N(CCCN)[C@@H](c2oc3cc(Cl)ccc3c(=O)c2Cc2ccccc2)C(C)C)cc1,human,"intravenous, 8 mg/m², single dose, patients, infusion",803 ng/mL
O=C(O)C[C@H](O)C[C@H](O)/C=C/c1c(C2CC2)nc2ccccc2c1-c1ccc(F)cc1,human,"oral, 2 mg, single dose, fed, healthy volunteers, tablet",46.5 ng/mL
O=C(/C=C/c1cccc(S(=O)(=O)Nc2ccccc2)c1)NO,human,"intravenous, 2000 mg/m², patients",112000 ng/mL
C#Cc1cccc(Nc2ncnc3cc(OCCOC)c(OCCOC)cc23)c1,human,"oral, 100 mg, patients",1820 nM
C[C@@]1(c2cc(NC(=O)c3ccc(C#N)cn3)ccc2F)C=CSC(N)=N1,male human,"oral, 1 mg, single dose",6.72 ng/mL
NS(=O)(=O)NCCNc1nonc1C(=NO)Nc1ccc(F)c(Br)c1,human,"oral, 300 mg, multiple doses, twice daily, steady state, patients",2480 nM
CS(=O)(=O)CCNCc1ccc(-c2ccc3ncnc(Nc4ccc(OCc5cccc(F)c5)c(Cl)c4)c3c2)o1,human,"oral, 500 mg, multiple doses, twice daily, steady state, patients",2370 ng/mL
O=C(Nc1c(Cl)cncc1Cl)c1ccc(OC(F)F)c(OCC2CC2)c1,human,"oral, 0.5 mg, single dose, fasted",12.5 ng/mL
CC(C)(C(=O)N1CCOc2c(C#N)cncc2C1)C(F)F,human,"oral, 30 mg, single dose, fasted, healthy volunteers",417 ng/mL
CCCCC[C@H](O)CC[C@@H]1[C@H]2Cc3cccc(OCC(=O)O)c3C[C@H]2C[C@H]1O,human,"inhaled, 18 µg, single dose, healthy volunteers",0.43 ng/mL
CCCCC1=NC2(CCCC2)C(=O)N1Cc1ccc(-c2ccccc2S(=O)(=O)Nc2noc(C)c2C)c(COCC)c1,human,"oral, 200 mg, single dose, fed, healthy volunteers",6280 ng/mL
Oc1cc(O)c2c(c1)O[C@@H](c1ccc(O)c(O)c1)[C@@H](O)C2,human,"oral, 30 mg, single dose",0.7 ng/mL
C/C(=C\c1csc(C)n1)[C@@H]1C[C@@H]2O[C@]2(C)CCC[C@H](C)[C@H](O)[C@@H](C)C(=O)C(C)(C)[C@@H](O)CC(=O)N1,human,"intravenous, 20 mg/m², patients",249 ng/mL
FC(F)(F)c1ccc(CNc2ccc(Cc3c[nH]c4ncc(Cl)cc34)cn2)cn1,human,"oral, 1200 mg, multiple doses, patients",8730 ng/mL
COc1ccc([C@@H]2CN(C(=O)[C@@H](O)CO)C[C@@]2(C)[C@@H](C)O)cc1OC1CN(c2ccc(C)cn2)C1,human,"oral, 0.1 mg, single dose, healthy volunteers",8.8 ng/mL
CO[C@@H]1[C@H](OC(=O)N2CC(CCN3CCOCC3)C2)CC[C@]2(CO2)[C@H]1[C@@]1(C)O[C@@H]1CC=C(C)C,human,"subcutaneous, 0.2 mg, single dose, healthy volunteers",0.45 ng/mL
CO[C@H]1CC[C@H](N2C(=O)CNc3ncc(-c4ccc(C(C)(C)O)nc4)nc32)CC1,human,"oral, 7.5 mg, multiple doses, patients",50.8 ng/mL
